Active and inactive are the calls of the source. The rule behind the calls is not given here. Peptide text beside a SMILES is read from it.
Columns and labels:
[1] = system: J774.A1; experiment: Antiinflammatory activity in mouse J774A.1 cells assessed as decrease in LPS-stimulated IL6 production at 30 ug/ml; type: functional; parameters: scale not given: the % may be the effect or the level left
Outline: (§1)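 J774A.1 murine macrophages at 1 × 10⁶/mL in RPMI 1640 with 10% heat-inactivated FBS and 2 mM L-glutamine, 37 °C, 5% CO₂. Cells preincubated with cyclopeptide at 37 °C for 30 min, then stimulated with LPS (0.1 µg/mL) for a further 6 h. TNF-α and IL-6 in culture medium measured by ELISA. DMSO-treated cells served as controls.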

[2] = system: J774.A1; experiment: Antiinflammatory activity in mouse J774A.1 cells assessed as decrease in LPS-stimulated TNFalpha production at 3 to 50 ug/ml; type: functional, cell-based; outline: as §1
[3] = system: J774.A1; experiment: Antiinflammatory activity in mouse J774A.1 cells assessed as decrease in LPS-stimulated TNFalpha production at 30 ug/ml; type: functional; parameters: scale not given: the % may be the effect or the level left; outline: as §1
[4] = system: J774.A1; experiment: Antiinflammatory activity in mouse J774A.1 cells assessed as decrease in LPS-stimulated IL6 production at 3 to 50 ug/ml; type: functional, cell-based; outline: as §1
[5] = system: J774.A1; experiment: Antiinflammatory activity in mouse J774A.1 cells assessed as decrease in pam3Cys-stimulated IL6 production at 3 to 50 ug/ml; type: functional, cell-based
Outline: (§2)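 J774A.1 murine macrophages at 1 × 10⁶/mL in RPMI 1640 with 10% heat-inactivated FBS and 2 mM L-glutamine, 37 °C, 5% CO₂. Cells pretreated with cyclopeptide for 30 min, then stimulated with the TLR2 ligand Pam3Cys for an additional 6 h. TNF-α or IL-6 in culture medium determined by ELISA.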

[6] = system: J774.A1; experiment: Antiinflammatory activity in mouse J774A.1 cells assessed as decrease in pam3Cys-stimulated IL6 production at 3 ug/ml
[7] = system: J774.A1; experiment: Antiinflammatory activity in mouse J774A.1 cells assessed as decrease in pam3Cys-stimulated IL6 production at 3 ug/ml; type: functional, cell-based; outline: as §2
[8] = system: J774.A1; experiment: Antiinflammatory activity in mouse J774A.1 cells assessed as decrease in LPS-stimulated IL6 production at 3 ug/ml
[9] = system: J774.A1; experiment: Antiinflammatory activity in mouse J774A.1 cells assessed as decrease in LPS-stimulated TNFalpha production at 1 ug/ml; type: functional, cell-based; outline: as §1
[10] = system: J774.A1; experiment: Antiinflammatory activity in mouse J774A.1 cells assessed as decrease in LPS-stimulated IL6 production at 3 ug/ml; type: functional, cell-based; outline: as §1
[11] = system: J774.A1; experiment: Antiinflammatory activity in mouse J774A.1 cells assessed as decrease in LPS-stimulated TNFalpha production at 3 ug/ml; type: functional, cell-based; outline: as §1
[12] = system: J774.A1; experiment: Antiinflammatory activity in mouse J774A.1 cells assessed as decrease in pam3Cys-stimulated TNFalpha production at 1 ug/ml; type: functional, cell-based; outline: as §2
[13] = system: J774.A1; experiment: Antiinflammatory activity in mouse J774A.1 cells assessed as decrease in pam3Cys-stimulated TNFalpha production at 3 ug/ml; type: functional; outline: as §2
[14] = system: J774.A1; experiment: Antiinflammatory activity in mouse J774A.1 cells assessed as decrease in pam3Cys-stimulated TNFalpha production at 50 ug/ml; type: functional; outline: as §2
[15] = system: J774.A1; experiment: Antiinflammatory activity in mouse J774A.1 cells assessed as decrease in pam3Cys-stimulated IL6 production; type: functional, cell-based; outline: as §2
[16] = system: J774.A1; experiment: Antiinflammatory activity in mouse J774A.1 cells assessed as decrease in pam3Cys-stimulated TNFalpha production at 10 ug/ml; type: functional; outline: as §2
[17] = system: J774.A1; experiment: Antiinflammatory activity in mouse J774A.1 cells assessed as decrease in pam3Cys-stimulated TNFalpha production at 5 ug/ml; type: functional; outline: as §2
[18] = system: J774.A1; experiment: Antiinflammatory activity in mouse J774A.1 cells assessed as decrease in pam3Cys-stimulated TNFalpha production at 30 ug/ml; type: functional; outline: as §2
[19] = system: A549; experiment: Cytotoxicity against human A549 cells; type: functional, cell-based
[20] = system: Hep 3B2; experiment: Cytotoxicity against human Hep3B cells; type: functional, cell-based
[21] = system: MDA-MB-231; experiment: Cytotoxicity against human MDA-MB-231 cells; type: functional, cell-based
[22] = system: MCF7; experiment: Cytotoxicity against human MCF7 cells; type: functional, cell-based
[23] = system: HepG2; experiment: Cytotoxicity against human HepG2 cells; type: functional, cell-based
[24] = system: KB; experiment: Cytotoxicity against human KB cells; type: functional, cell-based
[25] = system: Ca9-22; experiment: Cytotoxicity against human Ca9-22 cells; type: functional, cell-based

CC(C)[C@@H]1NC(=O)[C@H](Cc2c[nH]cn2)NC(=O)[C@H](CC(N)=O)NC(=O)[C@H](Cc2ccccc2)NC(=O)[C@H]([C@@H](C)O)NC(=O)[C@@H]2CCCN2C(=O)[C@@H]2CCCN2C(=O)[C@H](Cc2ccccc2)NC(=O)[C@H](CC(N)=O)NC1=O [CYCLOMONTANIN C] (cyclo(FNHVNFPPT))
Activity [1]: 50% | Activity [2]: Active | Activity [3]: 50% | Activity [4]: Active | Activity [5]: Active

CC(C)C[C@@H]1NC(=O)CNC(=O)[C@@H]2CCCN2C(=O)[C@H]([C@@H](C)O)NC(=O)[C@H](Cc2c[nH]c3ccccc23)NC(=O)[C@H](C)NC(=O)[C@H](CC(N)=O)NC1=O [CYCLOMONTANIN A] (cyclo(AWTPGLN))
Activity [6]: Active | Activity [1]: 50% | Activity [7]: Active | Activity [8]: Active | Activity [9]: Active | Activity [10]: Active | Activity [11]: Active | Activity [12]: Active | Activity ([13]; 1 ug/ml, in the assay text read “at 1 ug/ml” for “at 3 ug/ml”): Active | Activity [3]: 50%

CC(C)C[C@@H]1NC(=O)CNC(=O)[C@@H]2CCCN2C(=O)[C@H](CC(N)=O)NC(=O)[C@H](C)NC(=O)[C@H](Cc2ccc(O)cc2)NC(=O)[C@@H]2CCCN2C1=O [CYCLOMONTANIN D] (cyclo(ANPGLPY))
Activity [1]: 50% | inhibition at 50 µg/mL [14]: 90% | Activity [15]: Dose-dependent effect | inhibition at 10 µg/mL [16]: 60% | inhibition at 5 µg/mL [17]: 50% | inhibition at 30 µg/mL [18]: 85% | inhibition at 3 µg/mL [13]: 20% | Activity [3]: 50%

CC(C)[C@@H]1NC(=O)[C@H](Cc2ccccc2)NC(=O)CNC(=O)[C@@H]2CCCN2C(=O)[C@H](C)NC(=O)[C@H](CO)NC1=O [ANNUMURICATIN C] (cyclo(APGFVS))
Activity [1]: 50% | Activity [19]: inactive | Activity [20]: inactive | Activity [21]: inactive | Activity [22]: inactive | Activity [23]: inactive | IC50 [24]: 1 µM | Activity [3]: 50% | Activity [25]: inactive

Reference: ChEMBL document CHEMBL1156640, “Cyclopeptides with anti-inflammatory activity from seeds of Annona montana” (J Nat Prod, 2008)
